DAGLB inh: diacylglycerol lipase beta (human) inhibition | HEK293T DAGLB membrane lysate, EnzChek fluorogenic substrate | AID 504411 | Q8NCG7 | inhibition, % at 5.17 µM | 0.059% of 340,000 active; in the data active = inhibition above about 34%;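 note: 0% = enzyme with vehicle and 100% = wells lacking enzyme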
Target sequence (Q8NCG7 whole entry, looked up): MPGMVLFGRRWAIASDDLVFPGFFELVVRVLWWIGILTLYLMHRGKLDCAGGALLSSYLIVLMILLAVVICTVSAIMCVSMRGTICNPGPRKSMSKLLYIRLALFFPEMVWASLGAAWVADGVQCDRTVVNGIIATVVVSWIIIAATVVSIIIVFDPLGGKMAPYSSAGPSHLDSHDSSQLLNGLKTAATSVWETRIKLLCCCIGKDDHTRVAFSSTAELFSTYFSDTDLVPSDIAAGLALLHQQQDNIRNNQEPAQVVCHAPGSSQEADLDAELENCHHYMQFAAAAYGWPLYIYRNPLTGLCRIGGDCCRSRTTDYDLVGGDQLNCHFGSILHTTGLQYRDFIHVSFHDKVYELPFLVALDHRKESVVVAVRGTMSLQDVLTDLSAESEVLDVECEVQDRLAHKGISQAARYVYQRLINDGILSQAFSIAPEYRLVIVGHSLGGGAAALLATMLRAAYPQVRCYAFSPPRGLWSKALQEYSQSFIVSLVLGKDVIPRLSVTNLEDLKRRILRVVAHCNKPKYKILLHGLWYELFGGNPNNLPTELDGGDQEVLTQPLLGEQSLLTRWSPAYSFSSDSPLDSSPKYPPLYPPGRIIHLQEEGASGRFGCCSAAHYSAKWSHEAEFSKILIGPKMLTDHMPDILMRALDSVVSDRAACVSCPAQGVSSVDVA
Tn6 DDE FP: disrupts Tn6 cyclic peptide binding to fibrin D-Dimer-E complex; Fibrin DD(E) TRITC-Tn6 fluorescence polarization displacement; P02675; inhibition, % at 8.3 µM; 0.21% of 370,000 active;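 active = inhibition above a per-campaign cutoff: mean of compounds within control limits plus 3 SD, cut at about 15% in these data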;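 note: 0% = median of all compound wells on the plate and 100% = blocking peptide control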
MT1-MMP act inh: inhibitors of human MT1-MMP activation | HT1080 RFP-PRO-GFP cells, GFP/RFP ratio fluorescence, overnight; percent of plate control window, DMSO zero | 0.061% of 360,000 active | GFP/RFP ratio change, % at 20 µM;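 active = GFP/RFP ratio change of at least 30% with cell ATP level not reduced by more than half and red fluorescence within 50% of control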
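Test system: HT1080 cells expressing an RFP-PRO-GFP fluorescent reporter construct / Compound dosing: single-point 20 µM compound, 1% DMSO / Schedule: cells overnight before dosing, compound overnight, 37 °C, 5% CO2 / Evaluation: GFP/RFP fluorescence ratio / Control set: DMSO and RFP-L50D-GFP cell wells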
Tn7 DDE FP: disrupts Tn7 cyclic peptide binding to fibrin D-Dimer-E complex | FP displacement of FITC-Tn7 peptide from fibrin DD(E); 0% = median of compound wells per plate | inhibition, % at 8.3 µM | 0.13% of 370,000 active;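 active = inhibition above the mean of compounds falling within the control limits plus 3 SD of them, cut at about 14% in these data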;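 note: 0% = plate median of compound wells and 100% = 10 µM Aha-Tn7 peptide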
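Assay system: Human clot-derived fibrin DD(E) complex | Buffer or medium: Tris/NaCl/CaCl2 buffer, pH 7.8 | Repeats: One replicate per compound | Benchmarks: Aha-Tn7 high control | Measure: % inhibition scaled between sample-field median and high-control FP | Schedule: 10 min plus 3 h, room temperature | Signal: Fluorescence polarization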
Cardio protect: modulators protecting cardiomyocytes from myocardial damage; 0.63% of 360,000 active; H9c2 cardiomyocytes, H2O2 injury protection, ATPLite, 2 h; protection from H2O2 cell death, % at 20 µM;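 active = compounds giving at least 50% protection of heart cells from peroxide-induced death in the single-dose screen, raw or plate-pattern-corrected value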;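 note: 0% = DMSO wells with peroxide and 100% = DMSO wells without peroxide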
H9c2 TAG inh: triacylglycerol accumulation inhibition. 0.66% of 230,000 active. H9c2 cells, Nile Red lipid (TAG) fluorescence; cells loaded with 200 µM oleic acid. inhibition, % at 12.5 µM;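 active = pattern-corrected inhibition of lipid staining of at least 50% with the nuclear-stain viability signal not falling by more than 50%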;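 note: 0% = DMSO wells and 100% = triacsin C control wells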
Tn6 DDE ctr: DD(E)-Tn6 binding inhibition, counter-screen; shares compounds with Tn6 DDE FP; Fibrin DD(E), TRITC-Tn6 fluorescence polarization displacement; 0% = median of compound wells, not DMSO; inhibition, % at 8.3 µM; 2% of 680 active;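 active = inhibition above the mean of test compounds lying between the control limits plus 3 SD of those, cut at about 14% in these data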;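 note: 0% = median of compound wells and 100% = wells with Aha-Tn7 blocking peptide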
DDE Tn6 confirm: confirmation of inhibitors of Tn6 binding to human fibrin DD(E); shares compounds with Tn6 DDE FP; FP displacement of TRITC-Tn6 peptide from DD(E); 0% = per-plate median of test wells; 10% of 680 active; inhibition, % at 8.3 µM;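 active = inhibition above the mean of compounds lying within the control limits plus 3 SD, cut at about 16% in these data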;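 note: 100% = high control wells holding a competing inhibitor peptide at 10 µM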
* = called active by the depositor; · = not tested or not shown. Shown are actives, neighbours in structure and some others; about 1.4% of the full set was active somewhere.

SMILES	DAGLB inh	Tn6 DDE FP	MT1-MMP act inh	Tn7 DDE FP	Cardio protect	H9c2 TAG inh	Tn6 DDE ctr	DDE Tn6 confirm
Cc1ccccc1NC(=O)CN1CCN(c2nc(-c3ccccc3)cs2)CC1	·	-1.1	·	-4.1	·	·	·	·
COc1ccc(NC(=O)c2cc(-c3ccccc3)nc3c2c(C)nn3-c2ccccc2)c(OC)c1	-0.4	2.4	-0.4	-0.4	-5.7	·	·	·
CC(=O)c1cccc(OCc2cc(C(=O)N3C[C@@H](C)O[C@@H](C)C3)no2)c1	4.6	19.6*	4.5	2.7	-2.4	·	8.4	3.5
CC(C)c1cc(C(C)C)c(S(=O)(=O)N2CCCC(C(=O)N3CCN(Cc4ccccc4)CC3)C2)c(C(C)C)c1 (centres undefined)	·	12.2	·	2.4	·	·	·	·
COC(=O)CCC(=O)Nc1ccc(Cl)c(Cl)c1	1.1	0.7	0.8	-0.3	-1.4	·	·	·
COc1cccc(C(=O)N/N=C(/c2ccccc2)c2ccccn2)c1	1.3	-0.1	21.8	-0.4	16.6	-44.9	·	·
COc1ccc(NC(=O)Cn2c(=O)cnc3ccccc32)cc1S(=O)(=O)N1CCCCC1	-1.7	27.1*	7.1	-2.6	0.7	-12.9	3.9	3.1
COc1cc(OC)c(OC)cc1/C=N/NC(=O)CCc1c(C)n[nH]c1C	0.5	16.2*	-3.5	3.6	-6.4	-31.1	-0.7	-5.1
CC/C(=C\C(=O)c1ccncc1)Nc1ccc(O)cc1	0.7	45.7*	-6.3	3.7	-19.7	7.1	-1.9	-4.5
CC(=O)NC(Cc1cc(C)ccc1C)C(=O)N1CCN(C(=O)c2ccc(Br)cc2)CC1 (centres undefined)	1.6	2.7	-2.3	4.8	7.2	8.1	·	·
O=C(CC1CCCC1)N[C@@H](Cc1cccnc1)C(=O)N1CCC[C@H]1C(=O)NCCc1ccccc1Cl	·	1.7	·	-2.1	·	·	·	·
CCc1cc(=O)oc2c3c(cc(OCC(=O)NCCCn4ccnc4)c12)OC(C)(C)CC3	1.0	15.3*	-1.8	2.9	-0.6	·	-1.2	-2.3
COc1nc(-c2ccccc2Cl)ccc1C#N	-5.2	17.8*	1.0	5.9	-8.6	·	10.1	7.5
CC(C)N1CCCCC(NC(=O)Cc2ccccc2)C1=O (centres undefined)	·	1.1	·	8.7	·	·	·	·
CC1(c2ccccc2)CC(C)(C)N(C(=O)C2CCCO2)c2ccccc21 (centres undefined)	-7.6	0.7	-10.2	1.5	4.1	·	·	·
CCC(CC)C(=O)Nc1cccc(C(=O)Nc2ccc(S(N)(=O)=O)cc2)c1	-4.7	-2.9	0.4	-0.2	1.7	11.6	·	·
Cc1cccc(C(=O)NNC(=O)CN2C(=O)c3ccccc3C2=O)c1	-1.4	16.8*	3.1	-4.6	-0.2	·	-1.5	-6.0
COc1ccc(Nc2nc3ccccc3n3cnnc23)cc1Cl	2.0	2.5	3.4	2.6	17.9	·	·	·
O=C(O)Cn1cc(/C=C2/SC(=O)N(CC(=O)N3CCCCCC3)C2=O)c2ccccc21	·	15.5*	·	0.8	·	·	1.8	-1.2
Cc1cn([C@H]2C[C@H](O)[C@@H](/C=C/C(=O)NCCC(C)C)O2)c(=O)[nH]c1=O	·	15.4*	1.8	-6.5	-3.0	·	-8.7	-10.7
CN(C)c1ccc(NC(=O)NC2CCCCN(Cc3cccc(Cl)c3)C2=O)cc1 (centres undefined)	·	-8.9	·	-5.2	·	·	·	·
Cc1cc(N/N=C/c2ccco2)c2ccccc2n1	0.7	17.0*	2.5	6.2	1.4	-18.1	0.7	-0.3
COc1ccc2cc1Oc1ccc(cc1)CC1c3c(cc(OC)c4c3Oc3cc5c(cc3O4)CCNC5C2)CCN1C (centres undefined)	-2.3	·	-18.6	·	-17.8	·	·	·
CCCCOc1ccc(C(=O)n2ccc3ccc(-c4ccc5ccn(Cc6ccc(OC)cc6)c5c4)cc32)cc1	·	0.4	·	-2.6	·	·	·	·
O=S(=O)(/N=C(/NS(=O)(=O)c1ccccc1)c1ccccc1)c1ccccc1	2.6	12.2	-0.1	3.6	-0.6	0.2	·	·
SMILES	DAGLB inh	Tn6 DDE FP	MT1-MMP act inh	Tn7 DDE FP	Cardio protect	H9c2 TAG inh	Tn6 DDE ctr	DDE Tn6 confirm
N#Cc1ccc(OCC(=O)N(C2CCCCC2)C2CCS(=O)(=O)C2)cc1 (centres undefined)	0.0	15.6*	-3.3	-0.9	2.5	0.6	9.6	5.6
CC(C)NC(=O)c1onc(CSc2nc3ccccc3[nH]2)c1C(=O)NC(C)C	-1.4	15.3*	1.0	-1.6	4.8	·	3.6	-1.0
COC(=O)c1c[nH]c(=O)c2ccccc12	1.5	15.6*	1.2	2.2	5.2	1.5	3.8	-3.6
CC(=O)Nc1cc(-c2ccc(C(=O)N3CCOCC3)cc2)cn2c(-c3ccccc3)cnc12	·	1.4	-0.7	6.7	5.2	4.0	·	·
CC1(C)CC(=O)C=C(c2ccc(-c3cccc4c3sc3ccccc34)cc2)C1=O	-6.8	2.9	2.7	4.9	-0.3	-15.4	·	·
COc1cccc2cc(-c3n[nH]c(=S)n3C)oc12	1.9	18.1*	1.8	3.0	-3.0	-8.6	-0.4	-18.4
CCC(=O)Nc1ccc(NC(=O)CSc2nnc(-c3ccc(O)cc3)n2CC2CCCO2)cc1 (centres undefined)	-2.0	19.9*	-1.0	1.1	-2.2	-0.1	1.1	1.0
CC(=O)c1ccc(NC(=O)C2CC(=O)N(Cc3ccccc3)C2)cc1 (centres undefined)	-1.0	15.7*	4.1	6.0	0.7	·	-1.9	-2.8
CCOc1cc(CNCCCN2CCOCC2)ccc1OCC(=O)Nc1cccc2ccccc12	-2.1	18.1*	6.1	9.7	-14.9	·	-3.8	-4.8
CC1CCC/C(=C\Nc2ccc(O)cc2)C1=O (centres undefined)	5.9	17.1*	16.0	3.7	-3.8	·	-6.9	-9.6
CCC(CC)C(=O)Nc1cccc(C(=O)Nc2ccc(S(=O)(=O)Nc3ccc(C)cc3)cc2)c1	0.4	18.7*	-14.5	-2.8	-7.0	·	-1.6	-7.7
O=C(NCCc1c[nH]c2ccccc12)c1ccc(Sc2ccccc2Cl)c([N+](=O)[O-])c1	·	7.5	·	0.7	·	·	·	·
CCCCNC(=O)C1CCCN1C(=O)Nc1ccc2c(c1)OCO2 (centres undefined)	·	7.2	·	2.3	·	·	·	·
COc1nc(OC)nc(N2CCC(C(=O)N(C)Cc3ccccc3F)CC2)n1	·	9.1	·	-12.1	·	·	·	·
Cn1c2ccccc2c(=O)c2ccc(C#Cc3ccccn3)cc21	·	4.7	·	1.6	·	·	·	·
COC(=O)N/N=C\c1cc2c(cc1Br)OCO2	-0.3	17.0*	-0.8	1.1	5.9	-19.2	3.6	-7.8
c1ccc(-c2ccc(C3CCCN3)cc2)cc1 (centres undefined)	-4.8	16.0*	2.0	2.9	6.9	·	0.2	-2.0

Screening data from PubChem.
